Test results published in ChEMBL document CHEMBL1131173, “Alkoxypsoralens, novel nonpeptide blockers of Shaker-type K+ channels: synthesis and photoreactivity” (J Med Chem, 1998).

Tests used:
[1] = Compound was tested for production of singlet oxygen, measured as decrease in absorbance of N,N-dimethyl-p-nitrosoaniline (RNO) at 440 nm after 5 hr of UV-A irradiation; assay type: ADME; conditions: 10 µM
Outline: (§1)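 Singlet oxygen generation by compound at 10 µM in O2-saturated solution, read as RNO bleaching. Absorbance decrease was measured at 440 nm after 5 h of UV-A irradiation (4.5 mW/cm2, incident dose 81 J/cm2).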

[2] = target: T1, Potassium voltage-gated channel subfamily A member 1 (Homo sapiens, UniProt Q09470); experiment: Selectivity of K+ current blockade given by Bk/BNa in Xenopus laevis; assay type: functional
T1 sequence (Q09470 whole entry): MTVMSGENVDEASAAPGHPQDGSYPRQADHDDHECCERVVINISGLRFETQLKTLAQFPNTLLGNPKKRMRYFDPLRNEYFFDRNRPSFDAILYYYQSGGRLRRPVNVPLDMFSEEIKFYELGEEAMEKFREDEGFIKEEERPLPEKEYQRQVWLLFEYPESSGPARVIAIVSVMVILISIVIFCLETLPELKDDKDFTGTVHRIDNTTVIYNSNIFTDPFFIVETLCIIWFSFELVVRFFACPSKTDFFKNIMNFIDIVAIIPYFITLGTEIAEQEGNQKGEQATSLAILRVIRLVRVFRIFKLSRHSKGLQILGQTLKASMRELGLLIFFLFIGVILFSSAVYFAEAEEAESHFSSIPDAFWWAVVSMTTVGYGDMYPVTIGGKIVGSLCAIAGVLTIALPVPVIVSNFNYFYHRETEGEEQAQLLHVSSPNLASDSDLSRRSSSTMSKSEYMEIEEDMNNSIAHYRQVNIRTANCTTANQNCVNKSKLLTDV
Outline: (§2)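 On the Ranvier node, compound was tested at 25 µM. Steady-state K+ current block (BK) was normalized to currents in normal bathing medium. Peak Na+ current block was measured at 70 mV pulse amplitude and normalized the same way. Selectivity S = BK/BNa.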

[3] = target: T1, Potassium voltage-gated channel subfamily A member 1; experiment: K+ channel blocking activity as blockade at 25 uM in Xenopus laevis Ranvier nodes; assay type: functional; outline: as §2
Artemia salina [4] = experiment: Photoinduced dose modification against nauplii of Artemia salina; assay type: functional
Outline: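 Artemia salina nauplii were collected 48 h after hatching, ten per vial in 3 mL seawater, with compound from 100 nM upward; methanol was the vehicle. Vials were incubated at 25 °C under daylight or with added UV-A (1.3 mW/cm2, incident dose 112 J/cm2). Dead nauplii were counted at 24 h to give LC50. Assays were run in triplicate.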

Nucleic Acid [5] = experiment: Photobinding to Poly(dA-dT)-Poly(dA-dT)-DNA after UV-A irradiation; assay type: nucleic-acid assay
Outline: (§3)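 Poly(dA-dT)-poly(dA-dT) at 10 µM in 0.1 M MOPS, pH 7.0, with compound at a 1:1 compound:DNA ratio. Samples were kept 30 min in the dark or irradiated 30 min at 365 nm (4.5 mW/cm2, 8.1 J/cm2). Melting profiles gave ΔTm = Tm(DNA+drug) − Tm(DNA), as the mean of three determinations.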

[6] = (§4) Compound was tested for in vitro phototoxicity against nauplii of Artemia salina after UV-irradiation
Outline: (§5)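 Artemia salina nauplii were hatched for 48 h, and ten per vial were placed in 3 mL seawater containing compound from 100 nM upward in methanol. Incubation was at 25 °C either under daylight or under added UV-A (1.3 mW/cm2, incident dose 112 J/cm2). Dead nauplii were counted at 24 h to give LC50. Run in triplicate.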

Nucleic Acid [7] = experiment: Photobinding to Poly(dA-dT)-Poly(dA-dT)-DNA in dark, determined by the shift of thermal transition temperature; assay type: nucleic-acid assay; outline: as §3
[8] = (§6) Compound was tested for in vitro phototoxicity against nauplii of Artemia salina in daylight; outline: as §5
[9] = target: T2, Voltage-gated potassium channel KCNC1 (Homo sapiens, UniProt P48547); experiment: Blockade of peak K+ currents against Kv3.1 gene; assay type: functional
T2 sequence (P48547 whole entry): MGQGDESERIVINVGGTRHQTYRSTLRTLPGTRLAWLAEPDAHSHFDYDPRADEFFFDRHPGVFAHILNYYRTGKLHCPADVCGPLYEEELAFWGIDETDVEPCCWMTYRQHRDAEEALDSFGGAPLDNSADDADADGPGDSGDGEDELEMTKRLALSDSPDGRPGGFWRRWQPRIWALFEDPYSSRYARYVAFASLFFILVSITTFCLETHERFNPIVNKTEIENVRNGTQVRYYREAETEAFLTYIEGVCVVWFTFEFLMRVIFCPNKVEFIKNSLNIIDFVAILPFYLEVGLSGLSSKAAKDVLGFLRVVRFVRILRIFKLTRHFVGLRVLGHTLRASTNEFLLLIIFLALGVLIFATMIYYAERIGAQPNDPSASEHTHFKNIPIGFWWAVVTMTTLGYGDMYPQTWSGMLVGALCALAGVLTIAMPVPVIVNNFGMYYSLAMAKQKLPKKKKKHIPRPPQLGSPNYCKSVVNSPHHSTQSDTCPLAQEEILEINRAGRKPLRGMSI
Outline: (§7)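 Channels expressed in mammalian cells and recorded by whole-cell patch clamp. Each compound was applied at several concentrations, and the apparent dissociation constant Kd was calculated for block of peak K+ current.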

[10] = Compound was tested for production of single oxygen, measured as decrease in absorbance of N,N-dimethyl-p-nitrosoaniline (RNO) at 440 nm after 5 hr of UV-A irradiation; assay type: ADME; conditions: 10 µM
Outline: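 Singlet oxygen from compound at 10 µM was measured in O2-saturated solution by bleaching of N,N-dimethyl-p-nitrosoaniline. The read-out was the fall in absorbance at 440 nm after 5 h of UV-A (4.5 mW/cm2, incident dose 81 J/cm2).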

[11] = target: Potassium voltage-gated channel subfamily A member 6 (Homo sapiens, UniProt P17658); experiment: Blockade of peak K+ currents against Kv1.6 gene; assay type: functional
Sequence of Potassium voltage-gated channel subfamily A member 6 (P17658 whole entry): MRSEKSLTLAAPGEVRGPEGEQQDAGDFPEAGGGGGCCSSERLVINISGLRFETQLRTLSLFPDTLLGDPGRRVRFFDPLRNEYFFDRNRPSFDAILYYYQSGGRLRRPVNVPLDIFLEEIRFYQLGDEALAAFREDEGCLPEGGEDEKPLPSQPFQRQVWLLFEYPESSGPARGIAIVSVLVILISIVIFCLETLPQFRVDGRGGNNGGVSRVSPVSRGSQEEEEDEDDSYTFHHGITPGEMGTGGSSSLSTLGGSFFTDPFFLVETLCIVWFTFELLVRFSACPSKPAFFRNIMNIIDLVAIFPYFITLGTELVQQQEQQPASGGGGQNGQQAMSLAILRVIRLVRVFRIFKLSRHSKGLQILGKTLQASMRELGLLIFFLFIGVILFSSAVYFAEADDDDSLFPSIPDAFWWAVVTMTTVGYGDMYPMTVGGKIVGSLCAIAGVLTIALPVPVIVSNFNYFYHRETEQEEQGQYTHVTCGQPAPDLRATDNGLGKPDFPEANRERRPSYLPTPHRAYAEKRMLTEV
Outline: (§8)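 Whole-cell patch-clamp recording of cloned channels expressed in mammalian cells. Each compound was tested at several concentrations, and an apparent Kd for block of peak K+ current was calculated.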

[12] = target: Potassium voltage-gated channel subfamily A member 2 (Homo sapiens, UniProt P16389); experiment: Blockade of peak K+ currents against Kv1.2 gene; assay type: functional; outline: as §7
Sequence of Potassium voltage-gated channel subfamily A member 2 (P16389 whole entry): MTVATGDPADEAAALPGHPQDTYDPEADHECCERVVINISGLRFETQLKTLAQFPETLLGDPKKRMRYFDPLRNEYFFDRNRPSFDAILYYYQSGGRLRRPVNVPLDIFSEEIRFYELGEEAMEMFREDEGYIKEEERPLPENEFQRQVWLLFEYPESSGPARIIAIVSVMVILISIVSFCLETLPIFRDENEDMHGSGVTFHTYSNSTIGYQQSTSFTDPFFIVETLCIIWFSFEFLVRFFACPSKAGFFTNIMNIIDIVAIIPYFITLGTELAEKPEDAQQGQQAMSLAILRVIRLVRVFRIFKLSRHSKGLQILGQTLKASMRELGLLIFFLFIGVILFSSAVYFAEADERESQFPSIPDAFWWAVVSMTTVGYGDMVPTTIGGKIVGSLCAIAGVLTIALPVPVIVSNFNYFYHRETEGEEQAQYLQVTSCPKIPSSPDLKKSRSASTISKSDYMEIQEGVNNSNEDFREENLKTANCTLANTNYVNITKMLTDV

[13] = target: Potassium voltage-gated channel subfamily A member 5 (Homo sapiens, UniProt P22460); experiment: Blockade of peak K+ currents against Kv1.5 gene; assay type: functional; outline: as §8
Sequence of Potassium voltage-gated channel subfamily A member 5 (P22460 whole entry): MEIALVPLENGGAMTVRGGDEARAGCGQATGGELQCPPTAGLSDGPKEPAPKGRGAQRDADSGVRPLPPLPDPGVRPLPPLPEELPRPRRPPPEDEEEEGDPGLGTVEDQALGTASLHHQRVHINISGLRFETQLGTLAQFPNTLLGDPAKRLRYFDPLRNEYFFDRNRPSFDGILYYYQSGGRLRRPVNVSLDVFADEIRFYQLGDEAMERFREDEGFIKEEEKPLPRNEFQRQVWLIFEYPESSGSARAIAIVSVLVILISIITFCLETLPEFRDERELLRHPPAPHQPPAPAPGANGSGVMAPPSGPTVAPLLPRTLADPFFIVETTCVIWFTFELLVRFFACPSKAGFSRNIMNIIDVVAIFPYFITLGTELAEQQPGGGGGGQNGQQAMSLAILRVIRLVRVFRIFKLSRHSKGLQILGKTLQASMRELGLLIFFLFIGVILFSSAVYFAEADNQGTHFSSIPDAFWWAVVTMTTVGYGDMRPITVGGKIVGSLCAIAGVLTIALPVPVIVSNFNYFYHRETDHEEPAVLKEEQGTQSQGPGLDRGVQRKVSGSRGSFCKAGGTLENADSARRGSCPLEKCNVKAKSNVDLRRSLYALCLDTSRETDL

[14] = target: T1, Potassium voltage-gated channel subfamily A member 1; experiment: Blockade of peak K+ currents against Kv1.1 gene; assay type: functional; outline: as §7
[15] = target: Potassium voltage-gated channel subfamily A member 3 (Mus musculus, UniProt P16390); experiment: Blockade of peak Kv1.3 potassium currents; assay type: functional; outline: as §7
Sequence of Potassium voltage-gated channel subfamily A member 3 (P16390 whole entry): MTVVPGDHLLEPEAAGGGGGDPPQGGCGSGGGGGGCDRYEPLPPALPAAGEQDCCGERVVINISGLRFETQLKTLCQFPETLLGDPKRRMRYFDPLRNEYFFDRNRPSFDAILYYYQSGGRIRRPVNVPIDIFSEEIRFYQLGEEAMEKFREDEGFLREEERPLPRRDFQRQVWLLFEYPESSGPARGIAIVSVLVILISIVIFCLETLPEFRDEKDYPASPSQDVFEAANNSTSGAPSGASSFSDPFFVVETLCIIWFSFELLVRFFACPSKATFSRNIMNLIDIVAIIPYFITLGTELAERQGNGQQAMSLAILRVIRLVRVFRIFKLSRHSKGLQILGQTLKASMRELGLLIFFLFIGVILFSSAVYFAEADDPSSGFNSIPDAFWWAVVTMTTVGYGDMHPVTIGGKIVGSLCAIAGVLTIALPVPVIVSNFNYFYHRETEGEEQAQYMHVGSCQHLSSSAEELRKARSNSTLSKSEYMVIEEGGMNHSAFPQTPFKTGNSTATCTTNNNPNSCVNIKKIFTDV

[16] = compound was tested for production of singlet oxygen, measured as decrease in absorbance of N,N-dimethyl-p-nitrosoaniline (RNO) at 440 nm after 5 hr of UV-A irradiation; assay type: ADME; conditions: 10 µM; outline: as §1
Artemia salina [17] = experiment: as §6; assay type: functional; conditions: light or radiation study; outline: as §5
Artemia salina [18] = experiment: as §4; assay type: functional; conditions: light or radiation study; outline: as §5

SMILES	Selectivity [2]	BK [3]	Dose modification (Artemia salina [4])	ΔTm (Nucleic Acid [5])	LC50 [6]	ΔTm (Nucleic Acid [7])	LC50 [8]	further results
Cc1coc2cc3oc(=O)ccc3cc12	15	63%	>200	9 °C	0.5 µM	1 °C	> 100 µM	O2 production [1]: 71%
COc1c2ccoc2cc2oc(=O)ccc12 [BERGAPTEN]	14	52%	>40	13 °C	2.5 µM	0.5 °C	> 100 µM	Kd [9]: 111 µM; O2 production [10]: 5%; Kd [11]: 187 µM; Kd [12]: 41 µM; Kd [13]: 177 µM; Kd [14]: > 200 µM; Kd [15]: 101 µM
COCc1cc(=O)oc2cc3occ(C)c3cc12	17	52%	>40	> 20 °C	2.5 µM	0.5 °C	> 100 µM	O2 production [1]: 43%; Kd [9]: 213 µM; Kd [12]: 18 µM; Kd [14]: 56 µM; Kd [15]: 90 µM
CCOc1cc(OCC)c2ccc(=O)oc2c1	0.7	40%	–	–	–	–	–	–
COc1c2ccoc2c(OC)c2oc(=O)ccc12 [ISOPIMPINELLIN]	–	–	–	1 °C	> 100 µM	0.5 °C	> 100 µM	O2 production [16]: -5%
Cc1cc(=O)oc2cc3c(cc12)C(C)CO3 (centres undefined)	22	45%	>4	–	–	–	–	LC50 (Artemia salina [17]): > 100 µM; LC50 (Artemia salina [18]): 25 µM
CC[N+](CC)(CC)Cc1c2ccoc2c(OC)c2oc(=O)ccc12	7	20%	–	–	–	–	–	–
COCc1c(C)oc2c(C)c3oc(=O)cc(C)c3cc12	11	31%	>5	> 20 °C	20 µM	0.5 °C	> 100 µM	O2 production [16]: 50%
COc1c2c(cc3ccc(=O)oc13)CCO2	5	4%	–	–	–	–	–	–
CCOCc1c(C)oc2c(C)c3oc(=O)cc(C)c3cc12	6	55%	–	> 20 °C	–	1 °C	–	O2 production [16]: 50%
CC[N+](CC)(CC)Cc1c(C)oc2c(C)c3oc(=O)cc(C)c3cc12.[Cl-]	5	27%	–	16 °C	–	7 °C	–	O2 production [16]: 66%
CC1COc2cc3oc(=O)ccc3cc21 (centres undefined)	3	23%	>4	0.5 °C	25 µM	0.5 °C	> 100 µM	O2 production [1]: 100%
CCOc1c2ccoc2c(OCC)c2oc(=O)ccc12	14	75%	–	0.5 °C	> 100 µM	0.5 °C	> 100 µM	O2 production [1]: -4%; Kd [9]: 178 µM; Kd [12]: 23 µM; Kd [14]: 167 µM; Kd [15]: 28 µM
O=c1ccc2cc3c(-c4ccccc4)coc3cc2o1	1.4	68%	–	–	–	–	–	–
COCc1c2ccoc2c(OC)c2oc(=O)ccc12	3	14%	–	–	–	–	–	LC50 (Artemia salina [17]): > 100 µM; LC50 (Artemia salina [18]): > 100 µM
CCOCc1c2ccoc2c(OC)c2oc(=O)ccc12	2	16%	–	1.5 °C	–	2 °C	–	O2 production [16]: 7%
C=CCOCc1c2ccoc2c(OC)c2oc(=O)ccc12	6	24%	–	–	–	–	–	–
CCOc1cc(OCC)c2c(COC)cc(=O)oc2c1	1.8	35%	–	–	–	–	–	–
Cc1coc2cc3oc(=O)cc(CO)c3cc12	4	11%	–	–	–	–	–	–
COc1c2occc2c(COC(C)C)c2ccc(=O)oc12	3	10%	–	–	–	–	–	–
COCc1cc(=O)oc2cc3occ(-c4ccccc4)c3cc12	2	27%	–	–	–	–	–	–
COc1c2occc2cc2ccc(=O)oc12 [METHOXSALEN]	4	5%	>40	10 °C	2.2 µM	1 °C	> 100 µM	O2 production [1]: 9%
Cc1coc2cc3oc(=O)cc(C)c3cc12	8	25%	>150	–	–	–	–	LC50 (Artemia salina [17]): > 100 µM; LC50 (Artemia salina [18]): 0.7 µM
COCc1c2occc2c(OC)c2ccc(=O)oc12	26	35%	–	1 °C	> 100 µM	1 °C	> 100 µM	O2 production [16]: 4%; Kd [15]: 28 µM
